Assay results as given in ChEMBL document CHEMBL1129978, “Effect of structural modification of enol-carboxamide-type nonsteroidal antiinflammatory drugs on COX-2/COX-1 selectivity” (J Med Chem, 1997).

Columns and labels:
[1] = target: T1, Prostaglandin G/H synthase 1 (Homo sapiens, UniProt P23219); test: Inhibition of human Prostaglandin G/H synthase 1 at 1 ug/mL expressed as mean percent inhibition of control PGE-2 production
Method in brief: (§1)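 Human COX-1 and COX-2 genes expressed in a baculovirus system; microsomes prepared from High Five insect cells and used as the enzyme source. Activity read as PGE2 production. Each dose run in duplicate wells within each experiment, and values given as mean percent inhibition of control PGE2.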

[2] = target: T1, Prostaglandin G/H synthase 1; test: Inhibition of human Prostaglandin G/H synthase 1 at 0.1 ug/mL expressed as mean percent inhibition of control PGE-2 production; method in brief: as §1
[3] = target: T1, Prostaglandin G/H synthase 1; test: Inhibition of human Prostaglandin G/H synthase 1 at 10 ug/mL expressed as mean percent inhibition of control PGE-2 production; method in brief: as §1

T1 sequence (P23219 whole entry): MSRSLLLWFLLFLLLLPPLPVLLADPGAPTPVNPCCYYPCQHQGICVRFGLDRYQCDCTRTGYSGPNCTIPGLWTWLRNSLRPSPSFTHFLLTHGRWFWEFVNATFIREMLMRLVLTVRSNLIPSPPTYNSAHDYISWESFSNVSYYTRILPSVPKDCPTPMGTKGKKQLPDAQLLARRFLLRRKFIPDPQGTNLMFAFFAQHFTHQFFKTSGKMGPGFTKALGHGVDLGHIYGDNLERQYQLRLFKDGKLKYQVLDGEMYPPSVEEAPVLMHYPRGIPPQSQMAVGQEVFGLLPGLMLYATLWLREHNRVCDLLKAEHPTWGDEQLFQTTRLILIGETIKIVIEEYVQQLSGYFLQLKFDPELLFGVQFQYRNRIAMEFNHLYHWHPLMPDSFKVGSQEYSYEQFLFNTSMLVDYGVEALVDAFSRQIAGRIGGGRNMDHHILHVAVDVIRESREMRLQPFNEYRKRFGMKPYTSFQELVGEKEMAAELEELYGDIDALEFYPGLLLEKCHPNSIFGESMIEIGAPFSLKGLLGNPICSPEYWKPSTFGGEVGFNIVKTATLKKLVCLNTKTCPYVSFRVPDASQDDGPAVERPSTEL

| SMILES | inhibition [1] | inhibition [2] | inhibition [3] |
| --- | --- | --- | --- |
| CC1Sc2ccc(Cl)cc2C(O)=C1C(=O)Nc1ccccn1 (stereo not drawn) | 25% | 14% | 30% |
| O=C(Nc1cccc(Cl)c1)C1=C(O)c2ccccc2SC1 | 75% | 19% | 83% |
| CN1C(C(=O)Nc2nccs2)=C(O)c2c(c3ccccc3n2C)S1(=O)=O | 44% | -2% | 97% |
| O=C1/C(=C(/O)Nc2ccc(Cl)cc2Cl)c2cc(Cl)ccc2C(=O)N1Cc1ccccc1 | 84% | 6% | 100% |
| O=C(Nc1ccc(Cl)cc1Cl)C1=C(O)N(Cc2ccccc2)S(=O)(=O)c2ccc(Cl)cc21 | 54% | 4% | 100% |
| Cc1cnc(NC(=O)C2=C(O)c3sc4cc(Cl)ccc4c3S(=O)(=O)N2C)s1 | 100% | 58% | 100% |
| CN1C(O)=C(C(=O)Nc2ccc(Br)cc2)c2ccccc2S1(=O)=O | 88% | 54% | 100% |
| Cc1cnc(NC(=O)C2=C(O)c3ccccc3S(=O)(=O)N2Cc2ccccc2)s1 | 10% | 3% | 42% |
| CCN1C(O)=C(C(=O)Nc2ccc(Cl)cc2Cl)c2cc(Cl)ccc2S1(=O)=O | 85% | 36% | 99% |
| Cn1c(C(=O)Nc2ccccn2)c(O)c2ccccc2c1=O | -3% | – | 19% |
| CN1C(O)=C(C(=O)Nc2nccs2)c2c(ccc3ccccc23)S1(=O)=O | 57% | 24% | 93% |
| CCN1C(C(=O)Nc2ncc(C)s2)=C(O)c2ccccc2S1(=O)=O | -6% | -2% | 27% |
| CN1C(O)=C(C(=O)Nc2ccc(Cl)cc2)c2cc3ccccc3cc2S1(=O)=O | 100% | 57% | 100% |
| Cc1cnc(NC(=O)C2=C(O)c3cc(Cl)ccc3SC2C)s1 (stereo not drawn) | 20% | 12% | 30% |
| Cc1cc2c(s1)C(C(=O)Nc1ccc(Cl)cc1)=C(O)N(C)S2(=O)=O | 80% | 40% | 98% |
| CC1(C)Sc2ccccc2C(O)=C1C(=O)Nc1cccc(Cl)c1 | 20% | 3% | 29% |
| CN1C(O)=C(C(=O)Nc2ccccc2Cl)c2cc(Cl)c(Cl)cc2S1(=O)=O | 97% | 28% | 100% |
| Cc1cnc(N/C(O)=C2\C(=O)N(Cc3ccccc3)C(=O)c3ccc(Cl)cc32)s1 | 35% | 8% | 83% |

| SMILES | inhibition [1] | inhibition [2] | inhibition [3] |
| --- | --- | --- | --- |
| Cc1cnc(NC(=O)C2=C(O)N(C)S(=O)(=O)c3ccccc32)s1 | 18% | 3% | 66% |
| CCn1c2c(c3ccccc31)S(=O)(=O)N(C)C(C(=O)Nc1nccs1)=C2O | -1% | – | 81% |
| CN1C(c2nc3ccccc3[nH]2)=C(O)c2ccccc2S1(=O)=O | 4% | -4% | 16% |
| Cc1cnc(N/C(O)=C2\C(=O)N(C)C(=O)c3ccc(Cl)cc32)s1 | 35% | 5% | 76% |
| O=C(Nc1ccccn1)C1=C(O)c2ccccc2SC1 | 34% | -1% | 83% |
| CN1C(C(=O)Nc2nccs2)=C(O)c2sc3cc(Cl)ccc3c2S1(=O)=O | 100% | 99% | 100% |
| CN1C(C(=O)Nc2ccc(Cl)cc2)=C(O)c2ccc3ccccc3c2S1(=O)=O | 34% | 15% | 38% |
| CN1C(O)=C(C(=O)Nc2ccc(F)cc2F)c2cc(F)ccc2S1(=O)=O | 73% | 22% | 97% |
| CN1C(O)=C(C(=O)Nc2nccs2)c2cc3ccccc3cc2S1(=O)=O | 11% | -3% | 64% |
| Cc1cnc(NC(=O)C2=C(O)N(C)S(=O)(=O)c3cc(Cl)ccc32)s1 | 66% | 10% | 94% |
| CN1C(C(=O)Nc2nccs2)=C(O)c2c(c3cc(Cl)ccc3n2C)S1(=O)=O | 80% | 16% | 95% |
| CN1C(O)=C(C(=O)Nc2nccs2)c2ccc(Cl)cc2S1(=O)=O | 66% | -8% | 99% |
| O=C(Nc1ccc(Cl)cc1Cl)C1=C(O)N(C2CC2)S(=O)(=O)c2ccc(Cl)cc21 | 65% | 24% | 100% |
| COc1ccc2c(c1)C(O)=C(C(=O)Nc1ncc(C)s1)N(C)S2(=O)=O | – | -1% | – |
| Cc1cnc(NC(=O)C2=C(O)c3ccccc3SC2(C)C)s1 | 11% | – | 16% |
| Cc1cc2c(s1)S(=O)(=O)N(C)C(C(=O)Nc1nccs1)=C2O | 5% | 1% | – |
| CN1C(C(=O)Nc2ccccc2)=C(O)c2c(c3cc(Cl)ccc3n2C)S1(=O)=O | 10% | 1% | – |
| CN1C(C(=O)Nc2ccccc2)=C(O)c2c(ccc3ccccc23)S1(=O)=O | -5% | – | 18% |

Second part, the compound after the results:

| inhibition [1] | inhibition [2] | inhibition [3] | SMILES |
| --- | --- | --- | --- |
| 23% | 6% | 18% | CN1C(C(=O)Nc2ccc(Cl)cc2)=C(O)c2cc(Cl)ccc2S1(=O)=O |
| 16% | 6% | 40% | CN1C(C(=O)Nc2ccc(Cl)cc2)=C(O)c2cc(F)ccc2S1(=O)=O |
| 53% | 15% | 82% | Cc1cc2c(s1)C(C(=O)Nc1ccccn1)=C(O)N(C)S2(=O)=O |
| 96% | 32% | 100% | CN1C(O)=C(C(=O)Nc2ccccc2Cl)c2cc(F)ccc2S1(=O)=O |
| 78% | 29% | 100% | CN1C(C(=O)Nc2ccccn2)=C(O)c2ccc3ccccc3c2S1(=O)=O |
| -1% | 0% | 21% | Cc1ccc2c(c1)C(O)=C(C(=O)Nc1ccc(Cl)cc1)N(C)S2(=O)=O |
| 100% | 75% | 100% | CN1C(C(=O)Nc2nccs2)=C(O)c2ccc3ccccc3c2S1(=O)=O |
| 18% | 0% | 2% | Cc1nnc(NC(=O)C2=C(O)c3ccccc3S(=O)(=O)N2C)s1 |
| 16% | 6% | 50% | COc1ccc2c(c1)S(=O)(=O)N(C)C(C(=O)Nc1ncc(C)s1)=C2O |
| 49% | 13% | 95% | CN1C(C(=O)Nc2nc3ccccc3s2)=C(O)c2ccccc2S1(=O)=O |
| -1% | -4% | 25% | CCn1c2c(c3ccccc31)S(=O)(=O)N(C)C(C(=O)Nc1ccccn1)=C2O |
| -8% | -1% | -1% | Cc1ccc2c(c1)C(O)=C(C(=O)Nc1ccccc1)N(C)S2(=O)=O |
| 36% | -9% | 85% | Cc1cnc(NC(=O)C2=C(O)c3ccc(Cl)cc3S(=O)(=O)N2C)s1 |
| -10% | – | 25% | CN1C(C(=O)Nc2ccccn2)=C(O)c2c(ccc3ccccc23)S1(=O)=O |
| 100% | 69% | 93% | CN1C(C(=O)Nc2ccccn2)=C(O)c2sc3cc(Cl)ccc3c2S1(=O)=O |
| 38% | 9% | 61% | CN1C(C(=O)Nc2ccccc2)=C(O)c2cc(F)ccc2S1(=O)=O |

| inhibition [1] | inhibition [2] | inhibition [3] | SMILES |
| --- | --- | --- | --- |
| 14% | 0% | 90% | CN1C(C(=O)Nc2ccccn2)=C(O)c2c(c3ccccc3n2C)S1(=O)=O |
| 19% | 8% | 72% | CN1C(C(=O)Nc2nc(C(F)(F)F)cs2)=C(O)c2ccccc2S1(=O)=O |
| 17% | – | 51% | CN1C(C(=O)Nc2nccs2)=C(O)c2ccccc2S1(=O)=O |
| -5% | -6% | -3% | COc1ccc2c(c1)C(O)=C(C(=O)Nc1ccccc1)N(C)S2(=O)=O |
| 31% | 8% | 69% | Cc1ccc2c(c1)S(=O)(=O)N(C)C(C(=O)Nc1ncc(C)s1)=C2O |
| 36% | -4% | 82% | Cc1cnc(NC(=O)C2=C(O)c3ccc(F)cc3S(=O)(=O)N2C)s1 |
| 14% | 3% | 43% | CN1C(C(=O)Nc2ccccn2)=C(O)c2cc(Cl)ccc2S1(=O)=O |
| 28% | – | 90% | CN1C(C(=O)Nc2ccccn2)=C(O)c2c(c3cc(Cl)ccc3n2C)S1(=O)=O |
| 62% | 22% | 73% | Cc1ccc2c(c1)/C(=C(\O)Nc1ccccn1)C(=O)N(C)C2=O |
| 58% | 27% | 92% | O=C(Nc1ccccn1)C1=C(O)c2cc(Cl)ccc2SC1 |
| 26% | 3% | 74% | CN1C(C(=O)Nc2ccccn2)=C(O)c2ccc(F)cc2S1(=O)=O |
| 7% | -2% | 10% | Cc1cc(NC(=O)C2=C(O)c3ccccc3S(=O)(=O)N2C)no1 |
| 21% | 2% | 56% | Cc1cnc(NC(=O)C2=C(O)c3cc(F)ccc3S(=O)(=O)N2C)s1 |
| 53% | – | 96% | CN1C(O)=C(C(=O)Nc2ccccn2)c2cc(Cl)ccc2S1(=O)=O |
| 5% | -9% | – | Cc1ccc2c(c1)C(O)=C(C(=O)Nc1ccccn1)N(C)S2(=O)=O |
